Experimental data reported in publication PMC3059893 (Biochemistry, 2011).
Changes are numbered by the printed parent chain. Peptide text beside a SMILES is read from it. * marks the point of attachment. Dansyl = CN(C)c1cccc2c(S(=O)(=O)*)cccc12

T1: Tiam2 PDZ domain (Mus musculus, UniProt Q6ZPF3)
T1 sequence (Q6ZPF3 908-997 limits assumed): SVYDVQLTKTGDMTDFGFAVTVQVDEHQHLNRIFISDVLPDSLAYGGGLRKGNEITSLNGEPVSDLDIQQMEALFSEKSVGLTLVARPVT

T2: Caspr4 (Homo sapiens)
T2 chain: ENQKEYFF

T3: Tiam1 peptide 2
T3 chain: YAAEKYWA

T4: Tiam1 peptide 3
T4 chain: YAAKAFRF

T5: Syndecan1 (Homo sapiens)
T5 chain: TKQEEFYA

B1: Tiam1 PDZ (protein)
chain: VTQSIHIEKSDTAADTYGFSLSSVEEDGIRRLYVNSVKETGLASKKGLKAGDEILEINNRAADALNSSML
B2: Tiam1 PDZ (protein)
chain: B1 chain with L70M

Key:
[1] = target: Tiam1 PDZ domain (wild-type) (Homo sapiens, UniProt Q13009); assay: Equilibrium fluorescence anisotropy binding of dansylated peptides
Tiam1 PDZ domain (wild-type), sequence (Q13009 841-930 limits assumed): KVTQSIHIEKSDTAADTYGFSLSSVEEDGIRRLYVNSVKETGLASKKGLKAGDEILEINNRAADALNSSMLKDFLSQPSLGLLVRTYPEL
Method in brief: (§1)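 Purified PDZ domains were titrated from a 1.5 mM stock into 1 μM N-terminally dansylated peptide at 25 °C in a stirred cuvette. Proteins were expressed in E. coli BL21(DE3), purified by Ni-chelate and size-exclusion chromatography, and His6-tag cleaved by TEV; Tiam2 is mouse residues 809–994; mutants made by site-directed mutagenesis. Anisotropy ex 340/em 550 nm, buffer-blank corrected. Kd from hyperbolic fit, mean of ≥3 independent runs; ΔG = RT ln Kd (298.15 K).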

Tiam2 PDZ domain = target: T1, Tiam2 PDZ domain; assay: as above
Method in brief: as §1

Caspr4 = target: T2, Caspr4; assay: fluorescence anisotropy
Tiam1 peptide 2 = target: T3, Tiam1 peptide 2; assay: fluorescence anisotropy
Tiam1 peptide 3 = target: T4, Tiam1 peptide 3; assay: fluorescence anisotropy
Syndecan1 = target: T5, Syndecan1; assay: fluorescence anisotropy

| Molecule | Kd [1] [µM] | Kd (Tiam2 PDZ domain) [µM] | Kd (Caspr4) [µM] | Kd (Tiam1 peptide 2) [µM] | Kd (Tiam1 peptide 3) [µM] | Kd (Syndecan1) [µM] |
| --- | --- | --- | --- | --- | --- | --- |
| C[C@H](NC(=O)[C@H](C)NC(=O)[C@H](Cc1ccc(O)cc1)NS(=O)(=O)c1cccc2c(N(C)C)cccc12)C(=O)N[C@@H](CCCCN)C(=O)N[C@@H](C)C(=O)N[C@@H](Cc1ccccc1)C(=O)N[C@@H](CCCNC(=N)N)C(=O)N[C@@H](Cc1ccccc1)C(=O)O [Tiam1 peptide 3 (Group II)] (Dansyl-YAAKAFRF-OH) | 200 ± 50 | 7.7 ± 1.3 |  |  |  |  |
| CC(C)[C@H](NC(=O)[C@H](Cc1ccc(O)cc1)NC(=O)[C@@H](NC(=O)[C@H](CCCNC(=N)N)NC(=O)[C@H](CCCCN)NC(=O)[C@H](C)NC(=O)[C@H](C)NC(=O)[C@H](Cc1ccc(O)cc1)NS(=O)(=O)c1cccc2c(N(C)C)cccc12)[C@@H](C)O)C(=O)O [Tiam2 peptide 1 (Group I)] (Dansyl-YAAKRTYV-OH) | > 250 | 77.6 ± 2.4 |  |  |  |  |
| C[C@H](NC(=O)[C@H](C)NC(=O)[C@H](Cc1ccc(O)cc1)NS(=O)(=O)c1cccc2c(N(C)C)cccc12)C(=O)NCC(=O)N[C@@H](CCCNC(=N)N)C(=O)N[C@@H](CCCCN)C(=O)N[C@@H](Cc1c[nH]cn1)C(=O)N[C@@H](Cc1ccccc1)C(=O)O [Tiam2 peptide 2 (Group II)] (Dansyl-YAAGRKHF-OH) | > 250 | 9.9 ± 2.2 |  |  |  |  |
| CC[C@H](C)[C@H](NC(=O)[C@H](CC(C)C)NC(=O)[C@H](C)NC(=O)[C@H](C)NC(=O)[C@H](Cc1ccc(O)cc1)NS(=O)(=O)c1cccc2c(N(C)C)cccc12)C(=O)N[C@@H](Cc1c[nH]cn1)C(=O)N[C@@H](CCCCN)C(=O)N[C@@H](Cc1ccccc1)C(=O)O [Tiam2 peptide 3 (Group II)] (Dansyl-YAALIHKF-OH) | > 250 | 28.7 ± 4.9 |  |  |  |  |
| B1 |  |  | 19 | 90.3 | 200 |  |
| B2 |  |  | 14 |  |  | 34.7 |
